Experimental data: ChEMBL document CHEMBL1152229, “Synthesis of potent water-soluble tissue transglutaminase inhibitors” (Bioorg Med Chem Lett, 2008)

Experiments:
[1] = Aqueous solubility of the compound; assay type: physicochemical
Rattus norvegicus = test: Protective effect against kidney dysfunction in Wistar rat subtotal 5/6 nephrectomy model of kidney scarring assessed as reduction in scarring administered through osmotic pump measured after 84 days of surgery; assay type: functional; design: scale not given: the % may be the effect or the level left
[2] = Inhibition of guinea pig liver transglutaminase 2 using 5-(biotinamido)pentylamine as substrate by enzyme linked sorbent assay; design: species or system Cavia porcellus
Method in brief: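 Wells coated with N,N'-dimethylcasein received TG2 (2 ng ml-1), biotinyl-5-pentylamine, CaCl2 (5 mM), DTT (5 mM) and a range of inhibitor concentrations, then were incubated for 1 h at 37 °C. Incorporated biotinyl-5-pentylamine was quantified with Extravidin peroxidase and o-phenylenediamine colour development.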

Cavia porcellus = species on record: Cavia porcellus; test: Inhibition of guinea pig liver transglutaminase 2 at 5 uM preincubated for 60 mins in the presence of Ca2+; design: scale not given: the % may be the effect or the level left

Row | Structure (SMILES) | IC50 [2] [µM] | further results
1 | C[S+](C)CC(=O)CC[C@H](NC(=O)[C@H](Cc1ccccc1)NC(=O)OCc1ccccc1)C(=O)O.[Br-] (stereo in doubt; 4d) | 10 | solubility ([1]; buffer): 167 mg/mL; Activity (Rattus norvegicus): 90%
2 | C[C@H](NC(=O)OCc1ccccc1)C(=O)N[C@@H](CCC(=O)C[S+](C)C)C(=O)O | 20 | –
3 | O=C(N[C@@H](Cc1ccccc1)C(=O)NCC1CC(Br)=NO1)OCc1ccccc1 (stereo partly specified) | > 200 | solubility ([1]; water, read-out: solubility): < 1 mg/mL
4 | CC[C@H](C)[C@H](NC(=O)OCc1ccccc1)C(=O)N[C@@H](CCC(=O)C[S+](C)C)C(=O)O | 350 | –
5 | C[S+](C)CC(=O)CC[C@H](NC(=O)[C@H](CC(=O)O)NC(=O)OCc1ccccc1)C(=O)O | 28 | –
6 | C[S+](C)CC(=O)CC[C@H](NC(=O)[C@H](Cc1ccccc1)NC(=O)Cc1ccccc1)C(=O)O | 110 | –
7 | CC(=O)CSc1n(C)cc[n+]1C.[Cl-] | 4 | solubility ([1]; water, read-out: solubility): 200 mg/mL
8 | CC[S+](CC)CC(=O)CC[C@H](NC(=O)[C@H](Cc1ccccc1)NC(=O)OCc1ccccc1)C(=O)O | 20 | –
9 | C[S+](C)CC(=O)CC[C@H](NC(=O)[C@@H]1C[C@@H](O)CN1C(=O)OCc1ccccc1)C(=O)O | 18 | –
10 | C[S+](C)CC(=O)CC[C@H](NC(=O)[C@H](Cc1ccccc1)NC(=O)OCC1c2ccccc2-c2ccccc21)C(=O)O | 30 | –
11 | C[S+](C)CC(=O)CC[C@H](NC(=O)[C@H](CCCCN)NC(=O)OCc1ccccc1)C(=O)O | 150 | –
12 | C[S+](C)CC(=O)CC[C@H](NC(=O)[C@@H]1CCCN1C(=O)OCc1ccccc1)C(=O)O.[Br-] | 5 | Activity (Cavia porcellus): 77%; solubility ([1]; water, read-out: solubility): 500 mg/mL
13 | C[S+](C)CC(=O)CC[C@H](NC(=O)[C@H](Cc1c[nH]c2ccccc12)NC(=O)OCc1ccccc1)C(=O)O | 12 | –
14 | C[S+](C)CC(=O)CC[C@H](NC(=O)CNC(=O)OCc1ccccc1)C(=O)O.[Br-] | 8 | solubility ([1]; water, read-out: solubility): 1000 mg/mL
15 | C[S+](C)CC(=O)CC[C@H](NC(=O)[C@H](Cc1ccccc1)NC(=O)OC(C)(C)C)C(=O)O | 300 | –
16 | C[S+](C)CC(=O)CC[C@H](NC(=O)[C@H](Cc1ccccc1)NC(=O)OCCc1ccccc1)C(=O)O | 8 | –
17 | C[S+](C)CC(=O)CC[C@H](NC(=O)[C@H](Cc1ccccc1)NC(=O)OCc1ccccc1)C(=O)O.[Br-] (stereo in doubt; 4n) | 5 | solubility ([1]; buffer): 67 mg/mL
18 | Cc1c(C)[n+](C)c(SCC(=O)CC[C@H](NC(=O)[C@H](Cc2ccccc2)NC(=O)OCc2ccccc2)C(=O)O)n1C | 3 | –
